Hits are enriched below; roughly 1.3% of the tested compounds scored in any of these assays.
MT1-MMP act inh = MT1-MMP (human) activation inhibition; P50281; HT1080 RFP-PRO-GFP cells, GFP/RFP ratio fluorescence, overnight; percent of plate control window, DMSO zero; GFP/RFP ratio change, % at 20 µM; hit rate 0.061% among 360,000; AID 651647;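 active means GFP/RFP ratio change of at least 30% with cell ATP level not reduced by more than half and red fluorescence within 50% of control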
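Assay system: HT1080 RFP-PRO-GFP cells. Benchmarks: DMSO vehicle wells and RFP-L50D-GFP reporter cell wells. Times: overnight cell settling, then overnight compound exposure, 37 °C, 5% CO2. Compound: 20 µM single dose, 1% DMSO. Read-out basis: GFP/RFP fluorescence ratio.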
hiPSC survival = increases survival of single human iPS cells | hiPSC single-cell survival, ATPlite luminescence; 100% = ROCK inhibitor wells, 0% = DMSO | survival enhancement, % at 20 µM | hit rate 0.044% among 360,000 | AID 602274; in the data active means survival enhancement above about 18%;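 further: cells exposed to compounds for 16 hours before the ATP read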
DAGLB inh = blocks human DAGLB lipase activity; inhibition, % at 5.17 µM; AID 504411; Q8NCG7; HEK293T DAGLB membrane lysate, EnzChek fluorogenic substrate; hit rate 0.059% among 340,000; in the data active means inhibition above about 34%;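 further: 0% = enzyme with vehicle and 100% = wells lacking enzyme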
Target sequence (Q8NCG7 whole entry, looked up): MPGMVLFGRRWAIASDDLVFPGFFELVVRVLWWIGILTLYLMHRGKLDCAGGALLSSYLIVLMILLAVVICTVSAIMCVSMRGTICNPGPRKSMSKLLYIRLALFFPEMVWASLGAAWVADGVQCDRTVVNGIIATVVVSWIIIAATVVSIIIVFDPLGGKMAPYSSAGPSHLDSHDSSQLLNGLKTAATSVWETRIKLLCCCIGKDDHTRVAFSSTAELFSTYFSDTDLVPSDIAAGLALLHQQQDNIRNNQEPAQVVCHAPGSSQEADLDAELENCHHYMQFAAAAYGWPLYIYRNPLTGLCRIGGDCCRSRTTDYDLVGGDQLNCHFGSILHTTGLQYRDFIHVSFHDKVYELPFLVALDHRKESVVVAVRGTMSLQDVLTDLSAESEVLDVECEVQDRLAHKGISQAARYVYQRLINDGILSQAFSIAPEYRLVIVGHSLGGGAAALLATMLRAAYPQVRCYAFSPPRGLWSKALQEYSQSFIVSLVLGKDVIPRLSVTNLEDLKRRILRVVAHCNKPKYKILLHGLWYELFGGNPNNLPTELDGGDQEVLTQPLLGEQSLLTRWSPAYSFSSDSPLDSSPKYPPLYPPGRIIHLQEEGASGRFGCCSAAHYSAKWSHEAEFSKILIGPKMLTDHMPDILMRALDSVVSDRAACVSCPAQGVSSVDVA
SKN-1 inh = C. elegans SKN-1 inhibition | C. elegans VP596 Pgst-4::GFP/RFP ratio, acrylamide-induced, 24 h | inhibition, % at 21.8 µM | hit rate 0.49% among 360,000;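 active means interference check ratio from 0.5 to 1.5 plus GFP to RFP signal ratio inhibition reaching or exceeding a fixed threshold, cut at about 30% in these data, passing the limit was not always enough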
FAS TE block = blocks the thioesterase domain of human fatty acid synthase; P49327; recombinant FAS-TE, OMFH fluorogenic substrate, fluorescence endpoint; inhibition, % at 15 µM; hit rate 0.67% among 360,000; AID 602261;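 active means compounds whose normalised, plate-corrected inhibition of enzyme fluorescence in the single-dose primary screen is 50% or more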;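 further: 0% = DMSO with enzyme and 100% = substrate without enzyme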
FAS-TE inh conf = confirmation of human fatty acid synthase thioesterase inhibitors; shares compounds with FAS TE block; recombinant FAS-TE, OMFH fluorogenic substrate, fluorescence; inhibition, % at 15 µM; hit rate 45% among 2,300; AID 624325;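 active means compounds inhibiting the enzyme by at least 50% at 15 µM in any one of the replicates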;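 further: 0% = enzyme with DMSO only and 100% = wells lacking enzyme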
Starred values were filed as active, the others as inactive; nt = no result shown.

SMILES | MT1-MMP act inh | hiPSC survival | DAGLB inh | SKN-1 inh | FAS TE block | FAS-TE inh conf
Cc1ccc(S(=O)(=O)NCC(=O)OCc2cc(=O)oc3cc(C)ccc23)cc1 | -0.6 | 5.4 | -4.7 | 4.0 | 3.6 | nt
COc1cc(CN(C)C)cc(C=O)c1O | 2.5 | -1.6 | 1.8 | -3.1 | -4.8 | nt
CC(C)(C)NC(=O)c1ccc(COc2ccc(Cl)cc2Cl)o1 | 4.8 | -0.5 | -6.2 | -1.5 | 65.2* | 20.6
COc1cc(-c2nnc(SCC(=O)N3c4ccccc4Sc4ccccc43)o2)cc(OC)c1OC | 5.6 | 0.2 | -0.9 | 11.8 | 43.8 | nt
COc1ccc(Cl)cc1-c1cc(C(=O)Nc2ccc(C(C)(C)C)cc2)[nH]n1 | -2.2 | 0.9 | nt | 3.4 | 19.7 | nt
Cc1ccc2oc(-c3ccc(NC(=O)c4ccncc4)cc3O)nc2c1 | -0.3 | 1.3 | 0.5 | 17.2 | 0.2 | nt
CC1(C)C(=O)Nc2ccccc2N1C(=O)COC(=O)CNS(=O)(=O)c1ccc(Br)cc1Cl | 2.0 | 0.7 | 1.7 | -7.0 | 6.7 | nt
CCCCNC(=S)N(C)/N=C/c1ccc2c(c1)OCO2 | -0.8 | 0.2 | -8.8 | 8.5 | 53.3* | 43.3
COc1cc(OC)c(C2C=CC(=O)CC2)c(OC)c1 (centres undefined) | -1.2 | -0.8 | nt | -4.6 | -6.5 | nt
O=C1OCCN1C(=O)[C@H]1[C@H](c2ccccc2)C(c2ccc(F)cc2)=NN1c1ccc(Br)cc1 | nt | -2.1 | -2.0 | 11.8 | 98.4* | 17.7
O=C(Nc1nc(-c2cccc([N+](=O)[O-])c2)cs1)C(c1ccccc1)c1ccccc1 | -15.5 | 1.1 | -5.7 | 25.9 | 52.2* | 12.4
c1ccc(Cn2nnnc2C(c2ccccc2)N2CCN(c3nc4ccccc4s3)CC2)cc1 (centres undefined) | -11.4 | 7.9 | 0.2 | 12.8 | 24.9 | nt
NC(=O)[C@H]1CC2(CC(c3cccc(NC(=O)CC(c4ccccc4)c4ccccc4)c3)=NO2)CN1C(=O)C(c1ccccc1)c1ccccc1 (some centres undefined) | -1.3 | 5.4 | 1.0 | 6.7 | 67.3* | 22.0
O=C(NCc1cccs1)C1C(=O)Nc2ccccc2C(=O)N1Cc1ccccc1 (centres undefined) | 3.0 | nt | nt | 8.3 | nt | nt
O=C(NCc1ccc2c3c(cccc13)C(=O)N2)c1cccs1 | -2.5 | 1.2 | -2.0 | -7.1 | -3.3 | nt
Cc1c(Br)c([N+](=O)[O-])nn1CC(=O)Nc1ccc(Cc2ccncc2)cc1 | 3.6 | -0.7 | -2.1 | 10.2 | 68.3* | 64.1*
COC(=O)/C(C#N)=C/c1ccc(-c2ccc(S(N)(=O)=O)cc2)o1 | -7.3 | -0.3 | 3.6 | 11.9 | -3.7 | nt
Cc1cc(C(=O)N/N=C/c2cc([N+](=O)[O-])ccc2O)c2ccccc2n1 | 2.6 | -0.4 | 7.3 | 11.9 | 76.9* | 96.8*
O=C(/C=C/c1cccc([N+](=O)[O-])c1)NCCSCc1ccc(Cl)cc1 | 4.8 | 2.5 | -7.3 | 15.8 | 54.4* | 50.8*
CC1(C(=O)Nc2ccc(Cl)c(Cl)c2)CCN1C(=O)C1CCCCC1 (centres undefined) | -0.7 | -2.2 | nt | 7.8 | 35.3 | nt
CC(C)C(NS(=O)(=O)c1cccs1)C(=O)N1CCC(C(N)=O)CC1 (centres undefined) | -7.9 | -0.7 | -5.3 | -1.2 | -7.2 | nt
O=C(/C=C/c1cccc([N+](=O)[O-])c1)NCCSCc1c(Cl)cccc1Cl | 6.2 | -0.5 | -2.9 | 7.7 | 65.3* | 53.5*
O=C(c1ccc(Cl)c([N+](=O)[O-])c1)N1CCN(S(=O)(=O)c2ccc(Cl)cc2)CC1 | -3.0 | -0.4 | -2.8 | 18.5 | 50.7* | 30.5*
O=C(Nc1ccc(OCc2ccccc2)cc1)Nc1nnc([C@@H]2C[C@H](O)[C@@H](CO)O2)s1 | 3.6 | 2.2 | nt | -1.0 | -0.8 | nt
N#Cc1c(C(F)(F)F)cc(-c2cccs2)nc1SC(C(=O)O)c1ccccc1 (centres undefined) | -18.6 | 0.3 | 11.6 | 1.4 | 75.1* | 81.6*
SMILES | MT1-MMP act inh | hiPSC survival | DAGLB inh | SKN-1 inh | FAS TE block | FAS-TE inh conf
O=C1[C@H]2[C@@H](c3ccc(C(F)(F)F)cc3)N[C@]3(CCCN(Cc4ccc(C(F)(F)F)cc4)C3=O)[C@H]2C(=O)N1Cc1ccccc1 | 1.0 | -1.9 | -7.0 | 10.8 | 55.2* | 16.4
CCc1noc(C)c1C(=O)OC(C)C(=O)Nc1cc([N+](=O)[O-])ccc1OC (centres undefined) | 0.1 | 0.6 | -0.1 | -6.9 | 74.9* | 33.4
CCOC(=O)[C@]12CCC=C1N(Cc1cccc3ccccc13)C(=O)[C@H](CC(=O)N1CCCC1)C2 | -2.1 | -0.1 | nt | 15.2 | -4.3 | nt
CSCCC(NC(=O)c1ccc(Cl)c([N+](=O)[O-])c1)C(=O)N1CCN(C/C=C/c2ccccc2)CC1 (centres undefined) | 4.7 | -0.1 | -0.8 | -12.9 | 58.0* | 59.3*
Cc1ccc(Cn2c(C)nc3ccc([N+](=O)[O-])cc3c2=O)cc1 | 1.2 | 1.1 | 1.3 | -6.4 | 75.3* | 59.3*
O=C(Nc1ccc2c(c1)OCCO2)C(c1ccnc2ccccc12)N1CCN(c2ccc(C(F)(F)F)cn2)CC1 (centres undefined) | 2.4 | -1.5 | nt | -7.7 | 92.1* | 33.0
COc1ccc([C@H]2N[C@]3(CCCN(Cc4ccco4)C3=O)[C@H]3C(=O)N(Cc4ccccc4)C(=O)[C@@H]23)cc1 | -2.5 | -0.7 | -3.4 | -9.4 | -3.2 | nt
O=C(/C=C/c1ccccc1)N/C(=C/c1ccccc1)C(=O)Nc1cccc(C(=O)O)c1 | -1.5 | 2.7 | 6.3 | 0.6 | -2.6 | nt
Cc1ccc([N+](=O)[O-])cc1S(=O)(=O)Nc1ccc(-c2ccc(N3CCCC3)nn2)cc1 | 0.5 | 0.8 | 4.8 | -1.9 | 53.8* | 50.5*
CC(C)NC(=O)c1sc(=S)n2c1[nH]c(=O)c1ccc(C(=O)NCCc3ccc(Cl)cc3)cc12 | 2.5 | -0.1 | 1.1 | -4.8 | 64.3* | 8.8
CCn1cc(C2=NC(C(C)C)CO2)c2ccccc21 (centres undefined) | 3.8 | -0.8 | 0.8 | 2.3 | -0.6 | nt
Cc1ccc(CNC(=O)C(C(=O)NCc2ccc(C)o2)c2ncc(C(F)(F)F)cc2Cl)o1 | 0.3 | 0.6 | -0.9 | 4.1 | 61.7* | 6.7
Cc1nc2ccc([N+](=O)[O-])cc2c(=O)n1Cc1ccc([N+](=O)[O-])cc1 | 6.2 | 0.3 | 1.6 | -2.9 | 59.1* | 63.2*
COc1ccc(NC(=O)/C(C#N)=C\c2cc(C)n(-c3ccc4c(c3)OCO4)c2C)cc1 | 1.7 | -1.1 | -0.2 | 0.1 | 54.2* | -4.7
COc1ccc(NC(=O)Nc2cccc3c2O[C@H](CN(C)C(=O)NC2CCCCC2)[C@@H](C)CN([C@H](C)CO)C3=O)cc1 | 1.4 | -0.9 | -0.1 | 22.5 | 77.5* | 70.7*
CC(C)CC(C(=O)NC(=O)NCc1ccccc1)N1C(=O)c2ccccc2C1=O (centres undefined) | 0.3 | 0.3 | 0.4 | -22.7 | 20.9 | nt
CCn1cc([N+](=O)[O-])c(C(=O)N2N=C(c3ccccc3)CC2c2ccc([N+](=O)[O-])cc2)n1 (centres undefined) | -8.0 | 6.1 | -0.8 | 10.0 | 62.7* | 47.3*
COc1ccc(CN2CCCCCC2)cc1 | 0.0 | -0.6 | -0.7 | 0.1 | -3.8 | nt

Screening results: PubChem BioAssay, several laboratories
